# Source: PubChem BioAssay (several laboratories)
# LANA-H2A inh = blockers of LANA interaction with H2A/H2B – biochemical, FP readout, HTS, primary screen. Protein LANA1 (Human herpesvirus 8 type P (isolate GK18)), Q9QR71. cell-free LANA-H2A/H2B peptide, fluorescence polarization. inhibition, % (concentration not given with the values). hit rate 0.6% among 320,000; in the data active = inhibition mostly above about 10%, no sharp cut-off; inactive = mostly below about 6.7%
# HNF4A DNA FP = change in binding of human HNF4A to DNA, primary screen, biochemical, fluorescence polarization, FITC-DNA; Hepatocyte nuclear factor 4-alpha (Homo sapiens), P41235; 1 h; activity change, % at 10 µM; hit rate 0.3% among 360,000; in the data active = activity change above about 30%, passing the limit was not always enough
# Target sequence (P41235 whole entry, looked up): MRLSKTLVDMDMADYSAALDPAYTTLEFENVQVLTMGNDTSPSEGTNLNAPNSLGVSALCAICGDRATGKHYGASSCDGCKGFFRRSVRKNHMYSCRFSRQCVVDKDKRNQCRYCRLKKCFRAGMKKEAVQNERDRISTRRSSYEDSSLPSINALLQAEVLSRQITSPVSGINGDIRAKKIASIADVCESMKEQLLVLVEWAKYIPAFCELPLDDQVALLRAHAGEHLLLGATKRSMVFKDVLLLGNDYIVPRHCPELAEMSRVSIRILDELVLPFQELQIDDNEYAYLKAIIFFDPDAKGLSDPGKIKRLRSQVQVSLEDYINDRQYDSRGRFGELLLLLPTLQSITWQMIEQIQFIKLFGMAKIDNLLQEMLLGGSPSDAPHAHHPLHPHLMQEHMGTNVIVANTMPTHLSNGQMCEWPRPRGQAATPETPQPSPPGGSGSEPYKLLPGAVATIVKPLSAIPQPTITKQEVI
# EBNA-1 inhibitor = EBNA-1 DNA-binding inhibitors, primary screen, biochemical, fluorescence polarization; inhibition, % at 14.8 µM; hit rate 0.34% among 300,000; in the data active = inhibition above about 28%
# CSN inh = inhibitors of CSN-mediated cullin deneddylation, primary screen, biochemical, fluorescence polarization, uHTS; AID 651999, 2013; Purified CSN, SCF-Nedd8-OG deneddylation; inhibition, % at 12.5 µM; hit rate 0.38% among 360,000; COP9 signalosome complex subunit 5 (Homo sapiens), Q92905;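 active = pattern-corrected inhibition above about 35%, with an unprinted fluorescence ratio check between 0.5 and 1.5, limit read from the data, passing the limit was not always enough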
#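 test system = HEK293T-derived human Csn5 enzyme | amount = 0.24 nM Csn5 enzyme, final concentration | medium = Tris/NaCl/DTT buffer, pH 7.5 | schedule = 90 min reaction at room temperature | signal = FP | evaluation = inhibition of Csn5 cleavage, % | compound dosing = single dose of 12.5 µM compound with 0.25% DMSO | probe or stimulus = 10 nM SCFSkp2-Nedd8OG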
# ZTA counter = counter-screen for EBNA-1 inhibitors: inhibitors of Epstein-Barr virus ZTA; hit rate 0.15% among 320,000; P03206; ZTA-DNA binding, fluorescence polarization; inhibition, % at 11 µM; in the data active = inhibition above about 33%
# Bfl-1 A1 inh = caspase 3/7 activation in MEF A1-2A-BIM cells, primary screen, A1 inhibitor project, cell-based, luminescence, HTS; hit rate 0.066% among 330,000; caspase activation, % (concentration not given with the values); Caspase-Glo 3/7 luminescence, 3 h; percent of clofoctol response, vehicle zero;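 active = over half of replicate activation scores above 10%, or exactly half above 10 with the replicate mean above 10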
# Hits are given with their value; - = inactive; . = no result shown; + = active, no number. Compounds with a hit are over-represented: about 1.5% of the library has one in this group of screens.
SMILES,LANA-H2A inh,HNF4A DNA FP,EBNA-1 inhibitor,CSN inh,ZTA counter,Bfl-1 A1 inh
O=C(CSC1=NS(=O)(=O)c2cc(Cl)ccc2N1)c1ccc(Cl)cc1,.,-,-,-,-,-
Cc1ccc(CNC(=O)c2ccc(OCC3CCCO3)cc2)cc1 (stereo not drawn),-,-,-,-,-,-
O=C(NC1=NCCS1)c1cccc(S(=O)(=O)N2CCOCC2)c1,-,-,.,-,-,-
CC1CCCCC1NC(=O)Cn1cc([N+](=O)[O-])ccc1=O (stereo not drawn),15,-,.,-,-,-
N#Cc1ccc(COc2ccc(CCO)cc2-n2nc3ccccc3n2)cc1,-,-,-,100.3,-,-
CC(C)c1c(C(=O)N/N=C/c2cccc3ccccc23)nnn1-c1nonc1N,-,-,-,-,-,-
Cc1oc2c(C)c3oc(=O)c(CCC(=O)N4C[C@H]5C[C@@H](C4)c4cccc(=O)n4C5)c(C)c3cc2c1C,35,-,-,-,-,-
O=Cc1ccc(-c2cccs2)s1,.,-,.,-,.,.
CCOc1ccccc1C(=O)Nc1ccc(-n2nncc2C(C)(C)C)cc1,-,70.2,-,-,-,-
O=C(COC(=O)/C=C/c1ccc(Br)o1)Nc1ccc2[nH]c(=O)[nH]c2c1,-,-,-,-,-,-
CC(=O)N1CCc2cc(N=NC3=C(O)CCCC3=O)ccc21,-,43,-,-,-,-
Cn1c(=O)c2sc3c(c2n(CC(=O)Nc2ccccc2)c1=O)COC(C)(C)C3,-,-,-,-,-,-
CCNC(=O)C1CCCN(C(=O)c2cnc3ccccc3n2)CC1 (stereo not drawn),.,-,.,-,.,.
CC1=CC(=O)C(C(C)C)=C/C1=N/OS(=O)(=O)c1ccccc1,-,-,-,-,-,27
CCC(=O)N1c2ccccc2NC2=C(C(=O)CC(C)(C)C2)C1c1ccc(O)c(OC)c1 (stereo not drawn),-,-,-,-,-,-
COc1ccc(OC)c(-n2c(Cn3c(-c4ccccn4)nc4ccccc43)n[nH]c2=S)c1,14,-,-,-,-,-
Nc1nn(-c2ccccc2Cl)cc1-c1nn[nH]n1,-,-,-,-,-,-
COCc1[nH][nH]c(=O)c1/C=N/N1CCOCC1,-,-,-,-,-,-
COc1ccc(C2C(C#N)=C(C)NC3=C2C(=O)CC(C)(C)C3)cc1 (stereo not drawn),-,-,-,102,-,-
O=C(COc1ccc(/C=N/NC(=O)c2cc3ccccc3o2)cc1Cl)Nc1ccccc1,-,45,-,120,-,64
O=c1[nH]ncc2c3ccccc3n(Cc3cccc(Cl)c3)c12,-,63,-,-,-,-
COc1ccc(CCN2CCCC(CN(C)C(=O)c3ccoc3)C2)cc1 (stereo not drawn),15.4,-,.,-,.,-
CN(CC1COCCO1)C(=O)c1cc(COc2c(F)cccc2F)on1 (stereo not drawn),116,-,-,-,-,-
Cc1cc(C)c(Nc2cc(S(=O)(=O)O)c(N)c3c2C(=O)c2ccccc2C3=O)c(C)c1,-,-,50.5,-,51.6,-
O=C(COc1ccc(Br)cc1CO)Nc1ccc(S(=O)(=O)N2CCCCC2)cc1,+,-,.,-,-,-
SMILES,LANA-H2A inh,HNF4A DNA FP,EBNA-1 inhibitor,CSN inh,ZTA counter,Bfl-1 A1 inh
CC(=O)N1CCN(C(=O)c2c(-c3ccccc3)noc2C)CC1,22.3,-,.,-,-,-
Cc1cc(OCC(=O)Nc2ccc(CN3CCOCC3)cc2)c2c(C)c(C)c(=O)oc2c1,-,-,-,-,-,-
O=C(Nc1ccccc1N1CCCC1)c1ccccc1F,-,38,-,-,-,-
Cc1coc2c(C)c3oc(=O)c(CCC(=O)N4C[C@H]5C[C@@H](C4)c4cccc(=O)n4C5)c(C)c3cc12,-,-,-,-,-,-
NC(=O)c1cc[n+](CC2=C(C(=O)O)N3C(=O)[C@@H](NC(=O)C(c4ccccc4)S(=O)(=O)[O-])[C@H]3SC2)cc1 (stereo partly drawn),-,-,-,-,35,-
Cc1ccc(F)cc1C(=O)N1CCCCC1c1cc(C(=O)Nc2cccc(C#N)c2)no1 (stereo not drawn),.,-,.,-,.,.
CN1/C(=C\C(=O)c2ccco2)C(C)(C)c2ccccc21,-,41.7,38.7,-,147.3,-
Cc1csc(NC(=O)CSc2nc3ccccc3s2)n1,-,-,-,-,-,-
